Data reported in ChEMBL document CHEMBL4251593, “Nontoxic combretafuranone analogues with high in vitro antibacterial activity” (Eur J Med Chem, 2018).
Values after ≈ are worked out from the molar mass of the structure shown.

Legend:
[1] = test system: K562; test: Induction of apoptosis in human K562 cells assessed as caspase 3/7 activity after 24 hrs by caspase-glo luminescent assay; format: cell-based; details: K562, 24 h
Summary of the method: (§1)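 Cells were seeded at 500 per well in their growth media and exposed to 12 concentrations from 40 µM to 1 nM, delivered from DMSO, in triplicate. After 24 h, caspase-3/7 activity was read by Caspase-Glo luminescence. Data were normalized and ED50 was fitted by variable-slope nonlinear regression.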

[2] = test system: Pseudomonas aeruginosa; test: Antibacterial activity against Pseudomonas aeruginosa ATCC 9027 after 24 hrs by microdilution assay; format: functional; details: ATCC 9027, 24 h
Summary of the method: (§2)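 Broth microdilution in Mueller-Hinton medium buffered to pH 7.4 (±0.2), with DMSO as diluent at no more than 2% final. Compounds were tested as 2-fold serial dilutions from 2000 to 0.488 µmol/l. The inoculum was 0.5 McFarland (1.5×10^8 cfu/ml). Plates were held at 37 °C and read visually at 24 and 48 h. MIC was taken as 95% growth inhibition versus control, determined twice in duplicate.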

[3] = test system: HepG2; test: Cytotoxicity against human HepG2 cells assessed as reduction in cell viability after 48 hrs by ATPlite-based luminescent assay; details: HepG2, 48 h
Summary of the method: (§3)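 Cells were grown […] with 10% FBS, glutamax, NEAA and pen/strep at 37 °C, 5% CO2. Media were DMEM for RPE-1, HepG2 and BJ (BJ plus 10 ng/ml bFGF), F-12K for PC3, and IMDM for K562/HL-60. Cells were seeded at 500 per well and dosed from DMSO at 12 concentrations, 40 µM to 1 nM, in triplicate. After 48 h, intracellular ATP was read by luminescence. ED50 was obtained by variable-slope nonlinear regression.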

[4] = test system: Klebsiella pneumoniae; test: Antibacterial activity against Klebsiella pneumoniae HK11750/08 clinical isolate after 24 hrs by microdilution assay; format: functional; details: HK11750/08, 24 h
[5] = test system: Staphylococcus aureus; test: Antibacterial activity against Staphylococcus aureus ATCC 6538 after 48 hrs by microdilution assay; format: functional; details: ATCC 6538, 48 h
[6] = test system: Klebsiella pneumoniae; test: Antibacterial activity against Klebsiella pneumoniae HK14368/08 clinical isolate after 48 hrs by microdilution assay; format: functional; details: HK14368/08, 48 h
[7] = test system: HL-60; test: Induction of apoptosis in human HL60 cells assessed as caspase 3/7 activity after 24 hrs by caspase-glo luminescent assay; format: cell-based; details: HL-60, 24 h; summary of the method: as §1
[8] = test system: Staphylococcus aureus; test: Antibacterial activity against methicillin-resistant Staphylococcus aureus HK5996/08 clinical isolate after 48 hrs by microdilution assay; format: functional; details: HK5996/08, 48 h
[9] = test system: Klebsiella pneumoniae; test: Antibacterial activity against Klebsiella pneumoniae HK14368/08 clinical isolate after 24 hrs by microdilution assay; format: functional; details: HK14368/08, 24 h
[10] = test system: MCF7; test: Cytotoxicity against human MCF7 cells assessed as reduction in cell viability after 48 hrs by ATPlite-based luminescent assay; details: MCF7, 48 h
[11] = test system: Staphylococcus aureus; test: Antibacterial activity against methicillin-resistant Staphylococcus aureus HK5996/08 clinical isolate after 24 hrs by microdilution assay; format: functional; details: HK5996/08, 24 h
[12] = test system: K562; test: Cytotoxicity against human K562 cells assessed as reduction in cell viability after 48 hrs by ATPlite-based luminescent assay; details: K562, 48 h; summary of the method: as §3
[13] = test system: HL-60; test: Cytotoxicity against human HL60 cells assessed as reduction in cell viability after 48 hrs by ATPlite-based luminescent assay; details: HL-60, 48 h; summary of the method: as §3
[14] = test system: PC-3; test: Induction of apoptosis in human PC3 cells assessed as caspase 3/7 activity after 24 hrs by caspase-glo luminescent assay; format: cell-based; details: PC-3, 24 h; summary of the method: as §1
[15] = test system: Klebsiella pneumoniae; test: Antibacterial activity against Klebsiella pneumoniae HK11750/08 clinical isolate after 48 hrs by microdilution assay; format: functional; details: HK11750/08, 48 h
[16] = test system: Enterococcus sp.; test: Antibacterial activity against Enterococcus sp. HK14365/08 clinical isolate after 48 hrs by microdilution assay; format: functional; details: HK14365/08, 48 h
[17] = test system: TERT-RPE1; test: Cytotoxicity against human RPE1 cells assessed as reduction in cell viability after 48 hrs by ATPlite-based luminescent assay; details: RPE-1, 48 h; summary of the method: as §3
[18] = test system: TERT-RPE1; test: Induction of apoptosis in human RPE1 cells assessed as caspase 3/7 activity after 24 hrs by caspase-glo luminescent assay; format: cell-based; details: RPE-1, 24 h; summary of the method: as §1
[19] = test system: Escherichia coli; test: Antibacterial activity against Escherichia coli ATCC 8739 after 24 hrs by microdilution assay; format: functional; details: ATCC 8739, 24 h; summary of the method: as §2
[20] = test system: Staphylococcus aureus; test: Antibacterial activity against Staphylococcus aureus ATCC 6538 after 24 hrs by microdilution assay; format: functional; details: ATCC 6538, 24 h
[21] = test system: Staphylococcus epidermidis; test: Antibacterial activity against Staphylococcus epidermidis HK6966/08 clinical isolate after 24 hrs by microdilution assay; format: functional; details: HK6966/08, 24 h
[22] = test system: Enterococcus sp.; test: Antibacterial activity against Enterococcus sp. HK14365/08 clinical isolate after 24 hrs by microdilution assay; format: functional; details: HK14365/08, 24 h
[23] = test system: HepG2; test: Induction of apoptosis in human HepG2 cells assessed as caspase 3/7 activity after 24 hrs by caspase-glo luminescent assay; format: cell-based; details: HepG2, 24 h; summary of the method: as §1
[24] = test system: BJ; test: Cytotoxicity against human BJ cells assessed as reduction in cell viability after 48 hrs by ATPlite-based luminescent assay; summary of the method: as §3
[25] = test system: Escherichia coli; test: Antibacterial activity against Escherichia coli ATCC 8739 after 48 hrs by microdilution assay; format: functional; details: ATCC 8739, 48 h; summary of the method: as §2
[26] = test system: PC-3; test: Cytotoxicity against human PC3 cells assessed as reduction in cell viability after 48 hrs by ATPlite-based luminescent assay; details: PC-3, 48 h; summary of the method: as §3
[27] = test system: Staphylococcus epidermidis; test: Antibacterial activity against Staphylococcus epidermidis HK6966/08 clinical isolate after 48 hrs by microdilution assay; format: functional; details: HK6966/08, 48 h
[28] = test system: Pseudomonas aeruginosa; test: Antibacterial activity against Pseudomonas aeruginosa ATCC 9027 after 48 hrs by microdilution assay; format: functional; details: ATCC 9027, 48 h; summary of the method: as §2

Row | SMILES | IC50 [1] [µM] | MIC95 [2] [µM] | IC50 [3] [µM] | MIC95 [4] [µM] | MIC95 [5] [µM] | MIC95 [6] [µM] | IC50 [7] [µM] | MIC95 [8] [µM] | MIC95 [9] [µM] | IC50 [10] [µM] | MIC95 [11] [µM] | IC50 [12] [µM] | IC50 [13] [µM] | IC50 [14] [µM] | MIC95 [15] [µM] | MIC95 [16] [µM] | IC50 [17] [µM] | IC50 [18] [µM] | MIC95 [19] [µM] | MIC95 [20] [µM] | other results
1 | Cc1ccc(C2=C(c3cccc(C(F)(F)F)c3)C(=O)OC2)cc1 | 0.31 | > 500 | > 40 | > 500 | 31.2 (≈ 9.95 µg/mL) | > 500 | 2.66 | 31.2 (≈ 9.95 µg/mL) | > 500 | 19.1 | 31.2 (≈ 9.95 µg/mL) | 0.29 | 0.66 | > 40 | > 500 | > 500 | 1.33 | > 40 | > 500 | 31.2 (≈ 9.95 µg/mL) | MIC95 [21]: 15.6 µM (≈ 4.97 µg/mL); MIC95 [22]: > 500 µM; IC50 [23]: > 40 µM; IC50 [24]: > 40 µM; MIC95 [25]: > 500 µM; IC50 [26]: > 40 µM; MIC95 [27]: 15.6 µM (≈ 4.97 µg/mL); MIC95 [28]: > 500 µM
2 | O=C1OCC(c2ccc3c(c2)OCO3)=C1c1ccc2c(c1)OCO2 | > 40 | > 125 | > 40 | > 125 | > 125 | > 125 | > 40 | > 125 | > 125 | > 40 | > 125 | 16 | 17.4 | > 40 | > 125 | > 125 | 35.5 | > 40 | > 125 | > 125 | MIC95 [21]: > 125 µM; MIC95 [22]: > 125 µM; IC50 [23]: > 40 µM; IC50 [24]: > 40 µM; MIC95 [25]: > 125 µM; IC50 [26]: > 40 µM; MIC95 [27]: > 125 µM; MIC95 [28]: > 125 µM
3 | COc1ccc(C2=C(c3c(Cl)cccc3Cl)C(=O)OC2)cc1 | 16.2 | > 500 | > 40 | > 500 | 125 (≈ 41.9 µg/mL) | > 500 | 12.5 | > 500 | > 500 | > 40 | > 500 | 14.4 | 15.1 | > 40 | > 500 | > 500 | > 40 | > 40 | > 500 | 62.5 (≈ 20.9 µg/mL) | MIC95 [21]: 125 µM (≈ 41.9 µg/mL); MIC95 [22]: > 500 µM; IC50 [23]: > 40 µM; IC50 [24]: > 40 µM; MIC95 [25]: > 500 µM; IC50 [26]: > 40 µM; MIC95 [27]: 250 µM (≈ 83.8 µg/mL); MIC95 [28]: > 500 µM
4 | O=C1OCC(c2ccccc2)=C1c1cccc(C(F)(F)F)c1 | > 40 | > 500 | > 40 | > 500 | 15.6 (≈ 4.75 µg/mL) | > 500 | > 40 | 62.5 (≈ 19 µg/mL) | > 500 | > 40 | 62.5 (≈ 19 µg/mL) | > 40 | > 40 | > 40 | > 500 | > 500 | > 40 | > 40 | > 500 | 15.6 (≈ 4.75 µg/mL) | MIC95 [21]: 31.2 µM (≈ 9.51 µg/mL); MIC95 [22]: > 500 µM; IC50 [23]: > 40 µM; IC50 [24]: > 40 µM; MIC95 [25]: > 500 µM; IC50 [26]: > 40 µM; MIC95 [27]: 31.2 µM (≈ 9.51 µg/mL); MIC95 [28]: > 500 µM
5 | COc1ccc(C2=C(c3ccc(S(C)(=O)=O)cc3)COC2=O)cc1 | > 40 | > 500 | > 40 | > 500 | > 500 | > 500 | > 40 | > 500 | > 500 | > 40 | > 500 | > 40 | > 40 | > 40 | > 500 | > 500 | > 40 | > 40 | > 500 | > 500 | MIC95 [21]: > 500 µM; MIC95 [22]: > 500 µM; IC50 [23]: > 40 µM; IC50 [24]: > 40 µM; MIC95 [25]: > 500 µM; IC50 [26]: > 40 µM; MIC95 [27]: > 500 µM; MIC95 [28]: > 500 µM
6 | COc1cc(OC)c(C2=C(c3ccc(OC)c(OC)c3OC)COC2=O)c(OC)c1 | > 40 | > 500 | > 40 | > 500 | 31.2 (≈ 13 µg/mL) | > 500 | > 40 | 62.5 (≈ 26 µg/mL) | > 500 | > 40 | 62.5 (≈ 26 µg/mL) | 22.8 | > 40 | > 40 | > 500 | > 500 | > 40 | > 40 | > 500 | 31.2 (≈ 13 µg/mL) | MIC95 [21]: 125 µM (≈ 52.1 µg/mL); MIC95 [22]: > 500 µM; IC50 [23]: > 40 µM; IC50 [24]: > 40 µM; MIC95 [25]: > 500 µM; IC50 [26]: > 40 µM; MIC95 [27]: 125 µM (≈ 52.1 µg/mL); MIC95 [28]: > 500 µM
